PGC1a Ac signal – raises PGC1a acetylation signal in U2OS cells; activation, % at 15.6 µM; AID 651723; actives 0.21% (n = 350,000); U2OS PGC1a acetylation AlphaScreen, overnight;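 active = every replicate reaching activation of at least 50%, whatever the mean replicate activation; inconclusive = replicates that disagree or another doubt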;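 also: hits raise the AlphaScreen acetylation signal above neutral controls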
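detection = AlphaScreen lysate read | assay system = U2OS cells expressing flag-PGC1a plus GCN5 | input = 7000 cells/well | dosing = one concentration | times = compound overnight at 37 °C, each detection step 1 h RT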
Hep G6PC suppr – hepatocyte G6PC expression change via PGC-1a acetylation activation | shares compounds with PGC1a Ac signal | primary mouse hepatocytes, G6PC mRNA qPCR, forskolin | G6PC suppression (normalized activity, % of positive control; higher = more suppression), % at 26 µM | 240 tested, under 10 active | AID 743463;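 active = dose curves showing G6PC suppression whose half-maximal dose is at most twice the top valid dose; inconclusive = flat curves with moderate negative activity, or unreliable fits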;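 also: G6PC expression relative to GAPDH housekeeping gene as delta delta Ct; 0% = median of neutral control wells and 100% = median of positive control wells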
PCK1 hep suppr – PGC-1a acetylation activators affecting PCK1 expression in hepatocytes | 230 tested, under 10 active | primary mouse hepatocytes, PCK1 mRNA qPCR, forskolin-stimulated | AID 743465 | shares compounds with PGC1a Ac signal | PCK1 expression decrease, unspecified at 26 µM;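 active = compounds lowering PCK1 expression whose fitted half-maximal concentration is at most twice the top tested dose; inconclusive = flat fit with moderate opposite-direction effect, or poor fit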;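 also: values are delta delta Ct of PCK1 relative to GAPDH; higher delta delta Ct means lower PCK1 expression so positive values indicate hits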
Hep PGC-1a down – PGC-1a acetylation activator altering hepatocyte PGC-1a expression. 240 tested, under 10 active. max activity (PGC-1a expression decrease), %. AID 743467. primary mouse hepatocytes, PGC-1a mRNA qPCR, forskolin; top dose 26 µM. shares compounds with PGC1a Ac signal;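 active = compound lowering PGC-1a expression with fitted half-maximal concentration at most twice its top tested dose; inconclusive = flat curve with moderate opposite-direction effect, or poor fit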;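 also: 0% = neutral control wells median and 100% = positive control wells median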
The depositor's hits bear a star. Only a sample is shown.

How did CN(CC(=O)NCC1CCCO1)S(=O)(=O)c1cc(Cl)ccc1Cl (stereo not drawn) do in these assays?
PGC1a Ac signal: -48.3

Results for CCN1CCN(Cc2ccc(NC(=O)c3cc(NC(=O)c4cncc(-c5ccc(C#N)cc5)c4)cc(OC)c3)cc2C(F)(F)F)CC1 ?
PGC1a Ac signal: -85.9

How did Cc1ccc(C)n1-c1ccc(-c2nnco2)cc1 do in these assays?
PGC1a Ac signal: -52.4

Results for Cc1ccc(-c2nnc(N3CCN(C(=O)COc4ccccc4)CC3)c3ccccc23)cc1 ?
PGC1a Ac signal: 94.2*; Hep G6PC suppr: 360.4; Hep PGC-1a down: 120.9

Results for NCCCn1c(C(=O)c2cc(Cl)c(N)c(Cl)c2)c2ccc([N+](=O)[O-])cc2[n+]1[O-] ?
PGC1a Ac signal: -54.4

Results for C[C@@H]1CN([C@@H](C)CO)C(=O)c2c(c3ccccc3n2C)-c2ccccc2CO[C@@H]1CN(C)C(=O)c1ccc(F)cc1 ?
PGC1a Ac signal: 117.0*; Hep G6PC suppr: 35.0; PCK1 hep suppr: 151; Hep PGC-1a down: 207.0

Results for O=C(Cn1ncc(Cl)c(Cl)c1=O)NC(=O)NC1CCCCC1 ?
PGC1a Ac signal: -57.8

Results for CN(Cc1c(F)cccc1Cl)c1nnnn1-c1ccccc1 ?
PGC1a Ac signal: -46.7

What do the screens show for `CC(C)CCCCCCCCCCCCC(=O)NCC(=O)NC1C(O)C(O)C(Nc2ncnc3nc[nH]c23)OC1C(O)CO` (stereo not drawn)?
PGC1a Ac signal: -95.9

What do the screens show for `COC(=O)COc1c(/C=C\c2nc(O)c([N+](=O)[O-])c(=O)[nH]2)cccc1OC`?
PGC1a Ac signal: -55.0

Results for CC(=O)c1ccc(NC(=O)N2CCc3ccccc3C2)cc1 ?
PGC1a Ac signal: 269.0*; Hep G6PC suppr: 45.0; PCK1 hep suppr: -13; Hep PGC-1a down: 44.9

Results for COc1cc2nc(SCc3c(C)noc3C)n(CCC3=CCCCC3)c(=O)c2cc1OC ?
PGC1a Ac signal: -48.0

What do the screens show for `C[C@@H]1CN([C@@H](C)CO)C(=O)CCCn2nncc2CO[C@H]1CN(C)Cc1ccc(O)cc1`?
PGC1a Ac signal: -45.0

How did COc1ccccc1-c1ccc2c(c1)C(C)(Cc1ccc(OC(F)(F)F)cc1)C(=O)N2 (stereo not drawn) do in these assays?
PGC1a Ac signal: inconclusive; Hep G6PC suppr: -17.3; PCK1 hep suppr: 52.2; Hep PGC-1a down: 50.7

Results for COC(=O)c1nn(-c2ccccc2)ccc1=O ?
PGC1a Ac signal: -44.3

What do the screens show for `Cc1nc2ncnn2c(C)c1CCC(=O)N1CCN(c2ccccn2)CC1`?
PGC1a Ac signal: -43.4

Results for CCn1c(SCC(=O)Nc2ccc(NC(=O)c3ccco3)cc2)nnc1-c1cccs1 ?
PGC1a Ac signal: 124.4*; Hep G6PC suppr: 7.3; PCK1 hep suppr: -8.64; Hep PGC-1a down: 52.0

What do the screens show for `CC(C)(C)C(=O)Nc1sc2c(c1-c1nc3ccccc3[nH]1)CCCC2`?
PGC1a Ac signal: 65.2*

Results for Cc1cc(C(=O)CSc2nnc(-c3ccccc3)o2)c(C)n1CC1COc2ccccc2O1 (stereo not drawn) ?
PGC1a Ac signal: -51.2

What do the screens show for `Cc1ccc(NC(=O)c2sccc2SCc2cccc(C(F)(F)F)c2)cc1`?
PGC1a Ac signal: inconclusive; Hep G6PC suppr: -21.8; PCK1 hep suppr: 76.4; Hep PGC-1a down: 141.1

What do the screens show for `COc1ccc(Br)cc1CNc1ccccc1`?
PGC1a Ac signal: -40.4; Hep G6PC suppr: 10.5; PCK1 hep suppr: 50; Hep PGC-1a down: 27.5

How did CN(c1ncnc(N)c1[N+](=O)[O-])C1CCS(=O)(=O)C1 (stereo not drawn) do in these assays?
PGC1a Ac signal: -58.3

What do the screens show for `O=C(O)C1CCCN1S(=O)(=O)c1ccc(Br)s1` (stereo not drawn) (tested in a mixture with another compound)?
PGC1a Ac signal: -42.3

How did CCCCN(C)C1CCN(C(=S)Nc2cccc(OC)c2)CC1 do in these assays?
PGC1a Ac signal: -51.6

Results for O=C(Cc1ccccc1)Nc1ccc(NC(=O)c2ccco2)nc1 ?
PGC1a Ac signal: inconclusive; Hep G6PC suppr: -6.5; PCK1 hep suppr: -48.1; Hep PGC-1a down: 84.2

Results for CC(C)(O)C#Cc1ccc(C(=O)NC(CCCNC(N)=O)C(=O)O)s1 (stereo not drawn) ?
PGC1a Ac signal: -81.8

Results for COc1cccc2c1C(CO)N1C(C#N)C3CC(C(=O)O)C(C1C2)N3C (stereo not drawn) ?
PGC1a Ac signal: -66.4

How did CO[C@@H]1CN(C)C(=O)c2ccc(NC(C)=O)cc2OC[C@@H](C)N(C(=O)Cc2cccnc2)C[C@@H]1C do in these assays?
PGC1a Ac signal: -46.9

Results for CCOCCn1c(CN(Cc2ccccc2)Cc2ccccc2)nc2c1c(=O)n(C)c(=O)n2C ?
PGC1a Ac signal: 56.3*; PCK1 hep suppr: 11.1; Hep PGC-1a down: 26.8

How did COCCNC(=O)c1ccc(C)cc1C do in these assays?
PGC1a Ac signal: -44.3

Screening data: PubChem BioAssay, Broad Institute
